Bioassay records (PubChem)
Many of the other results were omitted from the sample, so hits are more common in it than they were.
PGC1a acetyl up: raises PGC1a acetylation signal in U2OS cells; hit rate 0.21% among 350,000; activation, % at 15.6 µM; U2OS PGC1a acetylation AlphaScreen, overnight;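 active means every replicate reaching activation of at least 50%, whatever the mean replicate activation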;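 further: hits raise the AlphaScreen acetylation signal above neutral controls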
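Incubation: overnight compound treatment, 37 °C. System: U2OS cells transduced with flag-tagged PGC1a and GCN5 acetyltransferase. Detection: AlphaScreen lysate read. Compound: single-point compound dosing.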
Large screens that a line does not name were inactive.

CC1CCCC(C)N1C(=S)NCc1ccco1 (configuration not stated)	none
COc1ccc(NC(=O)N[C@H]2CC[C@@H](CCn3cc(-c4ccccc4F)nn3)O[C@H]2CO)cc1	none
CCOC(=O)N1CCN(C(=O)c2cc(S(=O)(=O)N3CCCC3)cn2C)CC1	PGC1a acetyl up 74
COCc1ccc(CN2CCC(n3nccc3NC(=O)c3ccc4c(c3)OCO4)CC2)o1	PGC1a acetyl up 54.1
Cc1ccc2[nH]c3ccccc3c(=O)c2c1	PGC1a acetyl up 68.0
CC(C)[C@H]1COCCS(=O)(=O)N1Cc1ccccc1F	none
CN(C)Cc1c(O)ccc2c1O/C(=C\C=C\c1ccccc1)C2=O	PGC1a acetyl up 78.7
CC1CC1C(=O)N(C)CC(=O)Nc1cccc(F)c1 (configuration not stated)	PGC1a acetyl up 77.6
Cc1cccn2c(=O)c3cc(C(=O)NCc4ccco4)c(=N)n(CCc4ccccc4)c3nc12	none
C[C@H](NS(=O)(=O)c1ccc2c(c1)OCCCO2)C(=O)N1CCN(Cc2ccccc2)CC1	none
C[C@H]1CN([C@@H](C)CO)C(=O)CCCn2nncc2CO[C@@H]1CN(C)C(=O)Nc1ccc2c(c1)OCO2	none
Cc1[nH]c2ccc(C(C)C)cc2c1CC(=O)O	none
O=C(Cn1nc(C(=O)O)c2ccccc2c1=O)Nc1cccc(Br)c1	none
Cc1ccc(-c2cnc3c(c2)C(=O)N([C@@H](C)CO)C[C@@H](C)[C@H](CN(C)C)O3)cc1	none
OC[C@@H]1[C@H](c2ccc(/C=C/c3ccccc3)cc2)[C@H]2CN(CCC(F)(F)F)CCCCN12	PGC1a acetyl up 67
O=C(NCc1ccc2c(c1)OCO2)c1nc(S(=O)(=O)Cc2ccccc2)ncc1Cl	PGC1a acetyl up 73.7
On1onc2c3cc(-c4ccccc4)nc3ccc21	PGC1a acetyl up 620.5
CN1/C(=C/C(=O)c2nc(S(C)(=O)=O)ncc2Cl)C(C)(C)c2ccccc21	none
COc1cc(C2Nc3cccc4cccc(c34)N2)cc(OC)c1OC(C)=O	none
O=C(NC1CCCC1)C(c1ccncc1)N(Cc1ccccc1F)C(=O)c1csnn1 (configuration not stated)	none
COc1cc(CC(=O)OC2CCOC2=O)cc(OC)c1OC (configuration not stated)	PGC1a acetyl up 57.3
CCc1nc(N)nc(N)c1-c1ccc(Cl)cc1	none
CC(=O)N(Cc1ccc(F)cc1)C1=C(NCCc2ccccc2)C(=O)c2ccccc2C1=O	none
Cc1ccc(Cn2ncc(Cl)c(Cl)c2=O)cc1	PGC1a acetyl up 111.8
CCn1c(CNc2ccc(C)cc2)nnc1SCC(N)=O	PGC1a acetyl up 76.4
CCCNC(=O)c1ccc(COc2ccc(Cl)cc2)o1	none
COc1ccc(Cn2nnnc2C(C(C)C)N(Cc2ccco2)Cc2cccs2)cc1 (configuration not stated)	PGC1a acetyl up 56.4
C[C@@](Cc1ccc(O)c(O)c1)(NN)C(=O)O	none
CN1/C(=C\C(=O)c2cccc(S(=O)(=O)N3CCCCC3)c2)C(C)(C)c2ccccc21	none
CCOC(=O)NC(=S)Nc1cccc(NC(=S)NC(=O)OCC)c1	none
Brc1ccc(N/N=C(/N=Nc2nn[nH]n2)c2ccccc2)cc1	none
CCOc1ccccc1CNC(=O)c1cc2oc3ccccc3c2n1C	PGC1a acetyl up 88.1
CO[C@H]1CN(C)C(=O)c2ccc(NC(=O)c3ccno3)cc2OC[C@H](C)NC[C@H]1C	none
C=CC(=O)NC(C)(C)Cc1ccccc1	none
CCOCCn1c(N2CCN(c3ccccc3)CC2)nc2c1c(=O)n(C)c(=O)n2C	PGC1a acetyl up 53.8
O=C(O)CSCC(=O)NCc1ccc(Cl)cc1Cl	none
C[C@H]([C@@H](N)C(=O)N[C@@H](C(=O)O)[C@@H]1O[C@H](n2ccc(=O)[nH]c2=O)[C@@H](O)[C@H]1O)[C@@H](O)c1ccc(O)cn1	none
O=c1c2c(nc3c(-c4ccc(Cl)cc4)c[nH]n13)CCCC2	none
OC(c1cc(C(F)(F)F)nc2c(C(F)(F)F)cccc12)C1CCCCN1 (configuration not stated)	PGC1a acetyl up 78.1
COc1ccc(COc2cc(-c3cccc(OC)c3)nc3ccc(NC(=O)c4cccnc4)cc23)cc1	PGC1a acetyl up 53.0
O=C(c1ccc2ccccc2c1)N1CCCC1	none
Cc1ccc(-c2nc(NC(=O)c3nn(C)cc3[N+](=O)[O-])sc2C)cc1	none
COc1ccccc1CNC(=O)C[C@@H]1CC[C@@H]2[C@H](COC[C@H](O)CN2C(=O)Nc2ccc(Cl)cc2)O1	none
O=C1C=CC(=O)c2c(O)c(N3CCN(CCO)CC3)c(Cl)c(O)c21	none
Cc1ccc(S(=O)(=O)Nc2ccccc2C(=O)NCc2cccnc2)cc1	none
O=C(NC1=NCCS1)C1CC(=O)N(c2ccccc2)C1 (configuration not stated)	PGC1a acetyl up 68
O=S(=O)(c1ccc(Br)s1)N1CCN(Cc2ccc3c(c2)OCO3)CC1	none
CC1=CC(C)(C)N2C(=O)C3(SCC(=O)N3c3ccc(F)cc3)c3cc(C)cc1c32 (configuration not stated)	PGC1a acetyl up 93
Cc1cccc(S(=O)(=O)N(C)C[C@@H]2OCc3cn(nn3)CCCC(=O)N([C@@H](C)CO)C[C@H]2C)c1	none
CCOc1ccc2nc(NCCNC(=O)Nc3ccccc3)c(C#N)cc2c1	none
CCCC(=O)C1=C(O)C(C(=O)OC)C(C)(C)CC1=Nc1ccc(OC)cc1 (configuration not stated)	none
Cc1ccc(Cl)cc1N1CCN(C(=O)CSc2nnc3n2C(C)(C)Cc2ccccc2-3)CC1	PGC1a acetyl up 51.8
Cc1ccc(-c2csnn2)cc1	none
CC1=C(C(=O)OC(C)(C)C)C(c2ccc3ccccc3c2)NC(=O)N1C (configuration not stated)	none
COc1ccc(C2(NC(C)=O)CCN(C(=O)CCC(=O)O)CC2)cc1	none
CCOC(=O)C(NC(=O)c1ccccc1OCC)(Nc1ncccn1)C(F)(F)F (configuration not stated)	PGC1a acetyl up 70
COc1ccccc1C1c2c(C)nn(-c3ccccc3)c2NC(=O)C1NC(=O)c1ccccc1 (configuration not stated)	none
CSc1cccc(N2CC(C(=O)NCCN3C(=O)S/C(=C\c4cccnc4)C3=O)CC2=O)c1 (configuration not stated)	none
C[C@@H]1CN([C@@H](C)CO)C(=O)c2cc(/C=C/c3ccccc3)cnc2O[C@@H]1CN(C)Cc1cccnc1	none
CC(=O)Nc1ccc(NC2=C/C(=N/S(=O)(=O)c3cccs3)c3ccccc3C2=O)cc1	none
O=C(c1ccccc1)c1nn(-c2ccc(Cl)cc2)c(=O)cc1C(F)(F)F	PGC1a acetyl up 179
O=C(Cc1ccc([N+](=O)[O-])cc1)N/N=C/c1ccc([N+](=O)[O-])o1	PGC1a acetyl up 302
N#Cc1ccc(Oc2cccnc2)cc1C#N	PGC1a acetyl up 53
CN(C)S(=O)(=O)c1ccc(N2CCCC2)c(C(=O)NCc2cccc(C(F)(F)F)c2)c1	PGC1a acetyl up 93
CC(C)(C)NCCC(O)c1cc(C(F)(F)F)nc2c(C(F)(F)F)cccc12 (configuration not stated)	PGC1a acetyl up 70
CCn1nnc(NC(=O)c2ccc(C(C)(C)C)cc2)n1	none
C=CCN1C(=O)C(CC(=O)Nc2ccccc2F)S/C1=N\c1nccs1 (configuration not stated)	none
CCOc1cc(C)c(S(=O)(=O)N2CCCC2)cc1C	PGC1a acetyl up 61
O=C(C[C@@H]1CC[C@@H](NC(=O)C2CCC2)[C@H](CO)O1)NCC1CC1	none
O=c1oc(-c2ccccc2)cc(Cl)c1Cl	PGC1a acetyl up 115.0
C[C@@]12C(=O)OC(=O)[C@]1(C)C1CCC2O1	none
